From ChEMBL document CHEMBL1144871, “Synthesis of substituted 6-anilinouracils and their inhibition of DNA polymerase IIIC and Gram-positive bacterial growth” (J Med Chem, 2003)
In brackets after ≈: the same amount, converted by molar mass.

Tests used:
Escherichia coli = assay: Antibacterial activity against Escherichia coli was determined; type: functional
How it was run: (§1)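 Broth microdilution MIC. Log-phase cultures grown in Luria broth; wells seeded from stocks at (3-7) × 10⁵ CFU/mL. DMSO stocks diluted 2-fold to five concentrations, 20 to 1.25 µg/mL, plus untreated control; 1% DMSO final in all wells. Duplicate assays, 37 °C for 16 to 24 h, growth read as OD600. MIC taken as lowest concentration preventing growth, averaged.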

Staphylococcus aureus [1] = assay: Antibacterial activity against Staphylococcus aureus(smith) was determined; type: functional
Enterococcus faecalis [2] = assay: Antibacterial activity against Enterococcus faecalis was determined; type: functional
How it was run: (§2)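 MIC by broth microdilution. Log-phase cultures in Luria broth, seeded at (3-7) × 10⁵ CFU/mL stocks. Compound from DMSO stock, 2-fold serial dilutions giving five concentrations from 20 to 1.25 µg/mL, final 1% DMSO, with untreated and DMSO controls. Duplicate assays, 37 °C for 16 to 24 h, growth read as OD 600 nm. MIC is the averaged lowest concentration preventing growth.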

Staphylococcus aureus [3] = assay: Antibacterial activity against methicillin-resistant strain of Staphylococcus aureus(MRSA B42876) was determined; type: functional; how it was run: as §2
Enterococcus faecalis [4] = assay: Antibacterial activity against vancomycin-resistant strain of Enterococcus faecalis(VRE) was determined; type: functional; how it was run: as §2
Enterococcus faecium = assay: Antibacterial activity against Enterococcus faecium was determined; type: functional, enterococcus fecium; how it was run: as §1
[5] = molecular target: DNA polymerase III PolC-type (Bacillus subtilis (strain 168), UniProt P13267); assay: Inhibitory activity against DNA polymerase IIIC from Bacillus subtilis was determined
Sequence of DNA polymerase III PolC-type (P13267 whole entry, the tested form may be a part): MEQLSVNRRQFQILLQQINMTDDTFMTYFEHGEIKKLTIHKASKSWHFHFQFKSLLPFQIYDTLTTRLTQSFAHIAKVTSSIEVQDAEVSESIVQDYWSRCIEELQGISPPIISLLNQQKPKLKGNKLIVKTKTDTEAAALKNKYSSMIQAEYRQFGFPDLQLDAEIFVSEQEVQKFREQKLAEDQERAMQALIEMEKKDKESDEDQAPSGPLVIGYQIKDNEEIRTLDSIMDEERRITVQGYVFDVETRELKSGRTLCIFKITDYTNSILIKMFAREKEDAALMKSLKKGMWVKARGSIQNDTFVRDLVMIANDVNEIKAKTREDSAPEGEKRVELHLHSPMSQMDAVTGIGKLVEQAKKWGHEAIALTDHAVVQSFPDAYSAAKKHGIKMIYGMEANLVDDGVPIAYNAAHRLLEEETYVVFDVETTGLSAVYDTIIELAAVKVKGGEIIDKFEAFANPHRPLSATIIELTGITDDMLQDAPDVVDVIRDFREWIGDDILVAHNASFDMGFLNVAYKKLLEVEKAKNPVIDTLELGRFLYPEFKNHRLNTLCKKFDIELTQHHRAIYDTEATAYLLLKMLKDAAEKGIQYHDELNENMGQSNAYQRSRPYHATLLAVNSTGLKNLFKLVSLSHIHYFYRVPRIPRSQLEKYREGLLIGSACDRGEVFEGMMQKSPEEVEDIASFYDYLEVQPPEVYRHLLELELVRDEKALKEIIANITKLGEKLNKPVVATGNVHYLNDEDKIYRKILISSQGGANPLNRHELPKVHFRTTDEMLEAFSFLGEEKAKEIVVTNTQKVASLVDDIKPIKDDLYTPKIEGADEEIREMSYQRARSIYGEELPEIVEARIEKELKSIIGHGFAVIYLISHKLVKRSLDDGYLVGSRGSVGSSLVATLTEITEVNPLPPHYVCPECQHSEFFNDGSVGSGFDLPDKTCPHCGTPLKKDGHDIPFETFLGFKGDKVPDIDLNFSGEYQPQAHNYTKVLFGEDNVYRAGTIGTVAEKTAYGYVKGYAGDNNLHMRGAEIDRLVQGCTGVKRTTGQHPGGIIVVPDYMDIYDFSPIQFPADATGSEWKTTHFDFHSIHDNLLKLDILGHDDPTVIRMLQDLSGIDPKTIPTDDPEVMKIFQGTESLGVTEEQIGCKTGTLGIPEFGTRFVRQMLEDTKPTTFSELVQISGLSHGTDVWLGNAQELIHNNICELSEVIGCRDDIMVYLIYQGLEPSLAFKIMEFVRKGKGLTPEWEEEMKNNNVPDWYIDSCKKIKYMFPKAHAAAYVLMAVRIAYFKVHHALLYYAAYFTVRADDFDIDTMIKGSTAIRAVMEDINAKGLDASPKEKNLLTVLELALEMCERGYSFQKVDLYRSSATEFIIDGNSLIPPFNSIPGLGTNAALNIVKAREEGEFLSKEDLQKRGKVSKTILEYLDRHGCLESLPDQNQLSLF
How it was run: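 Homogeneous recombinant B. subtilis pol IIIC, 0.025-0.06 units, added to buffered Mg²⁺/DTT/glycerol mix with dATP, dCTP, dTTP, [³H]dTTP and activated calf thymus DNA, no dGTP ("truncated" assay). Compound serial dilutions in DMSO added before enzyme. 10 min at 30 °C, TCA-pyrophosphate stop, acid-precipitated DNA filtered and scintillation counted. Apparent Ki read directly; duplicates.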

Staphylococcus aureus [6] = assay: Antibacterial activity against Staphylococcus aureus was determined; type: functional
Bacillus subtilis = assay: Antibacterial activity against Bacillus subtilis was determined; type: functional

CCc1cc(Nc2cc(=O)n(CCCCN3CCN(c4ncccn4)CC3)c(=O)[nH]2)ccc1C
MIC (Escherichia coli): > 20 µg/mL | MIC (Staphylococcus aureus [1]): 10 µg/mL (≈ 21.6 µM) | MIC (Enterococcus faecalis [2]): 5 µg/mL (≈ 10.8 µM) | MIC (Staphylococcus aureus [3]): 10 µg/mL (≈ 21.6 µM) | MIC (Enterococcus faecalis [4]): 5 µg/mL (≈ 10.8 µM) | MIC (Enterococcus faecium): 5 µg/mL (≈ 10.8 µM)

CCc1cc(Nc2cc(=O)n(CCCCN3CCCCC3)c(=O)[nH]2)ccc1C
MIC (Escherichia coli): > 20 µg/mL | MIC (Staphylococcus aureus [1]): 40 µg/mL (≈ 104 µM) | Ki [5]: 28 nM | MIC (Enterococcus faecalis [2]): 20 µg/mL (≈ 52 µM) | MIC (Staphylococcus aureus [6]): 20 µg/mL (≈ 52 µM) | MIC (Bacillus subtilis): 10 µg/mL (≈ 26 µM) | MIC (Staphylococcus aureus [3]): 40 µg/mL (≈ 104 µM) | MIC (Enterococcus faecalis [4]): 10 µg/mL (≈ 26 µM) | MIC (Enterococcus faecium): 20 µg/mL (≈ 52 µM)

CCc1cc(Nc2cc(=O)n(CCCCN3CCN(c4ccc(F)cc4)CC3)c(=O)[nH]2)ccc1C
MIC (Escherichia coli): > 20 µg/mL | MIC (Enterococcus faecalis [2]): 10 µg/mL (≈ 20.9 µM) | MIC (Staphylococcus aureus [6]): 10 µg/mL (≈ 20.9 µM) | MIC (Staphylococcus aureus [3]): 20 µg/mL (≈ 41.7 µM) | MIC (Enterococcus faecalis [4]): 5 µg/mL (≈ 10.4 µM) | MIC (Enterococcus faecium): 5 µg/mL (≈ 10.4 µM)

CCc1cc(Nc2cc(=O)n(CCCCN3CCC(O)(c4ccc(Cl)cc4)CC3)c(=O)[nH]2)ccc1C
MIC (Escherichia coli): > 20 µg/mL | MIC (Staphylococcus aureus [1]): 5 µg/mL (≈ 9.78 µM) | MIC (Enterococcus faecalis [2]): 5 µg/mL (≈ 9.78 µM) | MIC (Staphylococcus aureus [3]): 5 µg/mL (≈ 9.78 µM) | MIC (Enterococcus faecalis [4]): 10 µg/mL (≈ 19.6 µM) | MIC (Enterococcus faecium): 5 µg/mL (≈ 9.78 µM)

CCc1cc(Nc2cc(=O)n(CCCCN=[N+]=[N-])c(=O)[nH]2)ccc1C
MIC (Escherichia coli): > 20 µg/mL | MIC (Staphylococcus aureus [1]): 2.5 µg/mL (≈ 7.3 µM) | Ki [5]: 120 nM | MIC (Enterococcus faecalis [2]): 5 µg/mL (≈ 14.6 µM) | MIC (Staphylococcus aureus [6]): 2.5 µg/mL (≈ 7.3 µM) | MIC (Bacillus subtilis): < 1.25 µg/mL | MIC (Staphylococcus aureus [3]): > 20 µg/mL | MIC (Enterococcus faecalis [4]): 2.5 µg/mL (≈ 7.3 µM) | MIC (Enterococcus faecium): < 1.25 µg/mL

C=C(C)c1cc(Nc2cc(=O)n(CCCCOC)c(=O)[nH]2)ccc1C
MIC (Escherichia coli): > 20 µg/mL | MIC (Staphylococcus aureus [1]): 10 µg/mL (≈ 29.1 µM) | Ki [5]: 565 nM | MIC (Enterococcus faecalis [2]): 20 µg/mL (≈ 58.2 µM) | MIC (Staphylococcus aureus [6]): 20 µg/mL (≈ 58.2 µM) | MIC (Bacillus subtilis): 2.5 µg/mL (≈ 7.28 µM) | MIC (Staphylococcus aureus [3]): > 20 µg/mL | MIC (Enterococcus faecalis [4]): 20 µg/mL (≈ 58.2 µM) | MIC (Enterococcus faecium): 20 µg/mL (≈ 58.2 µM)

COCCCCn1c(=O)cc(Nc2ccc(C)c(CSC#N)c2)[nH]c1=O
MIC (Escherichia coli): > 20 µg/mL | MIC (Staphylococcus aureus [1]): > 20 µg/mL | Ki [5]: 60 nM | MIC (Enterococcus faecalis [2]): > 20 µg/mL | MIC (Staphylococcus aureus [6]): > 20 µg/mL | MIC (Bacillus subtilis): > 20 µg/mL | MIC (Enterococcus faecium): > 20 µg/mL

COCCCCn1c(=O)cc(Nc2ccc(C)c(CCl)c2)[nH]c1=O
MIC (Escherichia coli): > 20 µg/mL | MIC (Staphylococcus aureus [1]): 20 µg/mL (≈ 56.8 µM) | Ki [5]: 40 nM | MIC (Enterococcus faecalis [2]): > 20 µg/mL | MIC (Staphylococcus aureus [6]): 20 µg/mL (≈ 56.8 µM) | MIC (Bacillus subtilis): 5 µg/mL (≈ 14.2 µM) | MIC (Staphylococcus aureus [3]): 20 µg/mL (≈ 56.8 µM) | MIC (Enterococcus faecium): > 20 µg/mL

COCCCCn1c(=O)cc(Nc2ccc(C)c(C)c2)[nH]c1=O
MIC (Escherichia coli): > 20 µg/mL | MIC (Staphylococcus aureus [1]): 10 µg/mL (≈ 31.5 µM) | Ki [5]: 550 nM | MIC (Enterococcus faecalis [2]): 10 µg/mL (≈ 31.5 µM) | MIC (Staphylococcus aureus [6]): 20 µg/mL (≈ 63 µM) | MIC (Bacillus subtilis): 2.5 µg/mL (≈ 7.88 µM) | MIC (Staphylococcus aureus [3]): 10 µg/mL (≈ 31.5 µM) | MIC (Enterococcus faecalis [4]): 10 µg/mL (≈ 31.5 µM) | MIC (Enterococcus faecium): 20 µg/mL (≈ 63 µM)

Cc1ccc(Nc2cc(=O)n(CCCCO)c(=O)[nH]2)cc1I
MIC (Escherichia coli): > 20 µg/mL | MIC (Staphylococcus aureus [1]): 5 µg/mL (≈ 12 µM) | Ki [5]: 67 nM | MIC (Enterococcus faecalis [2]): 5 µg/mL (≈ 12 µM) | MIC (Staphylococcus aureus [6]): 10 µg/mL (≈ 24.1 µM) | MIC (Bacillus subtilis): 5 µg/mL (≈ 12 µM) | MIC (Staphylococcus aureus [3]): 5 µg/mL (≈ 12 µM) | MIC (Enterococcus faecalis [4]): 2.5 µg/mL (≈ 6.02 µM) | MIC (Enterococcus faecium): 5 µg/mL (≈ 12 µM)

C=Cc1cc(Nc2cc(=O)n(CCCCOC)c(=O)[nH]2)ccc1C
MIC (Escherichia coli): > 20 µg/mL | MIC (Staphylococcus aureus [1]): 5 µg/mL (≈ 15.2 µM) | Ki [5]: 560 nM | MIC (Enterococcus faecalis [2]): 10 µg/mL (≈ 30.4 µM) | MIC (Staphylococcus aureus [6]): 5 µg/mL (≈ 15.2 µM) | MIC (Bacillus subtilis): < 1.25 µg/mL | MIC (Staphylococcus aureus [3]): 10 µg/mL (≈ 30.4 µM) | MIC (Enterococcus faecalis [4]): 10 µg/mL (≈ 30.4 µM) | MIC (Enterococcus faecium): 5 µg/mL (≈ 15.2 µM)

COCCCCn1c(=O)cc(Nc2ccc(C)c(C(C)=O)c2)[nH]c1=O
MIC (Escherichia coli): > 20 µg/mL | MIC (Staphylococcus aureus [1]): > 20 µg/mL | Ki [5]: 3260 nM | MIC (Enterococcus faecalis [2]): > 20 µg/mL | MIC (Staphylococcus aureus [6]): > 20 µg/mL | MIC (Bacillus subtilis): > 20 µg/mL | MIC (Enterococcus faecium): > 20 µg/mL

CCc1cc(Nc2cc(=O)n(CCCCN3CCSCC3)c(=O)[nH]2)ccc1C
MIC (Escherichia coli): > 20 µg/mL | MIC (Enterococcus faecalis [2]): 5 µg/mL (≈ 12.4 µM) | MIC (Staphylococcus aureus [6]): 20 µg/mL (≈ 49.7 µM) | MIC (Staphylococcus aureus [3]): 20 µg/mL (≈ 49.7 µM) | MIC (Enterococcus faecalis [4]): 5 µg/mL (≈ 12.4 µM) | MIC (Enterococcus faecium): 5 µg/mL (≈ 12.4 µM)

COCCCCn1c(=O)cc(Nc2ccc(C)c(CC#N)c2)[nH]c1=O
MIC (Escherichia coli): > 20 µg/mL | MIC (Staphylococcus aureus [1]): 20 µg/mL (≈ 58.4 µM) | Ki [5]: 1020 nM | MIC (Enterococcus faecalis [2]): > 20 µg/mL | MIC (Staphylococcus aureus [6]): > 20 µg/mL | MIC (Bacillus subtilis): 20 µg/mL (≈ 58.4 µM) | MIC (Enterococcus faecium): 20 µg/mL (≈ 58.4 µM)

COCCCCn1c(=O)cc(Nc2ccc(C)c(CS)c2)[nH]c1=O
MIC (Escherichia coli): > 20 µg/mL | MIC (Staphylococcus aureus [1]): > 20 µg/mL | Ki [5]: 180 nM | MIC (Enterococcus faecalis [2]): > 20 µg/mL | MIC (Staphylococcus aureus [6]): > 20 µg/mL | MIC (Bacillus subtilis): > 20 µg/mL | MIC (Enterococcus faecium): > 20 µg/mL

CCc1cc(Nc2cc(=O)n(CCCCN3CCC(O)(c4ccc(Cl)c(C(F)(F)F)c4)CC3)c(=O)[nH]2)ccc1C
MIC (Escherichia coli): > 20 µg/mL | MIC (Enterococcus faecalis [4]): 2.5 µg/mL (≈ 4.32 µM) | MIC (Enterococcus faecium): 2.5 µg/mL (≈ 4.32 µM)

CCc1cc(Nc2cc(=O)n(CCCCN3CCN(Cc4ccccc4)CC3)c(=O)[nH]2)ccc1C
MIC (Escherichia coli): > 20 µg/mL | MIC (Staphylococcus aureus [1]): 10 µg/mL (≈ 21 µM) | Ki [5]: 22 nM | MIC (Enterococcus faecalis [2]): 10 µg/mL (≈ 21 µM) | MIC (Staphylococcus aureus [6]): 20 µg/mL (≈ 42 µM) | MIC (Bacillus subtilis): 20 µg/mL (≈ 42 µM) | MIC (Staphylococcus aureus [3]): 10 µg/mL (≈ 21 µM) | MIC (Enterococcus faecalis [4]): 5 µg/mL (≈ 10.5 µM) | MIC (Enterococcus faecium): 10 µg/mL (≈ 21 µM)

CCc1cc(Nc2cc(=O)n(CCCCN3CCN(C(=O)c4ccco4)CC3)c(=O)[nH]2)ccc1C
MIC (Escherichia coli): > 20 µg/mL | MIC (Staphylococcus aureus [1]): 5 µg/mL (≈ 10.4 µM) | MIC (Enterococcus faecalis [2]): 5 µg/mL (≈ 10.4 µM) | MIC (Staphylococcus aureus [3]): 20 µg/mL (≈ 41.7 µM) | MIC (Enterococcus faecalis [4]): 10 µg/mL (≈ 20.9 µM) | MIC (Enterococcus faecium): 10 µg/mL (≈ 20.9 µM)
